Screening data deposited in PubChem by SRMLSC.
The entries come from a sample that favours hits as a whole.
H69AR inhibit: growth inhibitors of human H69AR lung tumor cells | H69AR lung tumor viability, ATP luminescence, 72 h; stronger effect = lower value | viability, % at 10 µM | actives 6% (n = 85,000);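 active = viability at or below 40%; inactive = viability above 40%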;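 also: multidrug resistant small cell line overexpressing MRP-1 efflux transporter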
HCT116 PTEN-null: suppresses growth of cells with PTEN deletion; HCT116 PTEN-null viability, CellTiter-Glo, 60 h; stronger effect = lower value; viability, % at 10 µM; actives 1.2% (n = 140,000);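 active = viability at or below a set limit, 4 SD under the median of all tested compounds, cut at about 3.7% in these data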;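 also: PTEN knockout HCT116 line with beta catenin targeted HCT116 as companion control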
Fibroblast inh: blocks proliferation of human lung fibroblasts. LL 47 human lung fibroblast viability, ATP luminescence; stronger effect = lower value. viability, % at 10 µM. actives 1.1% (n = 85,000);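 active = viability at or below 50% in the single dose screen; inactive = viability above 50%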;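 also: compound exposure lasted 72 h before the ATP readout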
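material = human LL 47 lung fibroblast cells | dosing = compounds added from tenfold dosing solution, 0.1% DMSO final | timing = overnight cell rest, 72 h compound treatment at 37 °C | measured by = CellTiter-Glo luminescence measuring cellular ATP | evaluation = % viability versus median cells-only luminescence | control set = cell-only wells, no compound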
bCat KO growth: beta-catenin-lacking colon tumor cell growth suppression; HCT116 beta-catenin knockout viability, CellTiter-Glo, 60 h; stronger effect = lower value; viability, % at 10 µM; actives 1.5% (n = 140,000);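 active = viability at or under a set limit, the compound median less 4 SD, cut at about 6% in these data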
HUVEC prolif 384: inhibitors of human endothelial cell proliferation; HUVEC proliferation, CellTiter-Glo luminescence, 72 h; stronger effect = lower value; viability, % at 10 µM (by protocol); AID 648; actives 1.1% (n = 86,000);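 active = viability at or below 30%; inactive = viability above 30%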
Numbers stand for hits.

Screening N=c1c(C(=O)NCc2ccccc2)cc2c(=O)n3ccccc3nc2n1Cc1ccco1 returned H69AR inhibit 39, HCT116 PTEN-null inactive, Fibroblast inh inactive, bCat KO growth inactive and HUVEC prolif 384 inactive.
Cn1cccc1C(C(=O)NC1CCCCC1)N(C(=O)Cc1cccs1)c1ccc2c(c1)OCO2 (stereo not drawn) was read as H69AR inhibit 28, HCT116 PTEN-null inactive, Fibroblast inh inactive, bCat KO growth inactive and HUVEC prolif 384 inactive.
`c1ccc(Cc2nnc(-c3ccccc3)o2)cc1` gave H69AR inhibit inactive, HCT116 PTEN-null inactive, Fibroblast inh 9.6, bCat KO growth inactive and HUVEC prolif 384 inactive.
COC(=O)C(C)Sc1nc2c([nH]c3ccccc32)c(=O)n1C (stereo not drawn) was read as H69AR inhibit 38.8, HCT116 PTEN-null inactive, Fibroblast inh inactive, bCat KO growth inactive and HUVEC prolif 384 inactive.
For Cc1ccc(C(=O)NC(C)c2ccccc2)o1 (stereo not drawn) the results were H69AR inhibit inactive, HCT116 PTEN-null inactive, Fibroblast inh inactive, bCat KO growth inactive and HUVEC prolif 384 inactive.
N#Cc1ccc(C(=O)Nc2cccc3ncccc23)c(F)c1 was read as HCT116 PTEN-null inactive and bCat KO growth inactive.
`Cc1cc2ncn(/N=C/c3ccc([N+](=O)[O-])s3)c2cc1C` gave HCT116 PTEN-null 1.2 and bCat KO growth 1.5.
Screening O=C(NCc1ccccn1)c1cccc(NS(=O)(=O)c2cccc(F)c2)c1 returned HCT116 PTEN-null inactive and bCat KO growth inactive.
For CCOC(=O)NC1(NC(C)C)Oc2ccccc2O1 the results were H69AR inhibit 36, HCT116 PTEN-null inactive, Fibroblast inh inactive, bCat KO growth inactive and HUVEC prolif 384 inactive.
Screening CCOC(=O)C1CCCN(c2nc3ccccc3nc2C(C#N)C(=O)OCCOC)C1 (stereo not drawn) returned H69AR inhibit inactive, HCT116 PTEN-null inactive, Fibroblast inh inactive, bCat KO growth inactive and HUVEC prolif 384 25.
For CCOc1ccc(-c2nnn(CC(=O)N3CCCC3)n2)cc1OCC the results were H69AR inhibit inactive, HCT116 PTEN-null inactive, Fibroblast inh inactive, bCat KO growth inactive and HUVEC prolif 384 inactive.
`CSc1nsc(/C=C/Nc2ccc(Cl)cc2)c1C#N` gave HCT116 PTEN-null inactive and bCat KO growth inactive.
C=CCNc1nnc(SC2CC(=O)N(c3ccc(OCCC)cc3)C2=O)s1 (stereo not drawn) was read as H69AR inhibit 1.9, HCT116 PTEN-null inactive, Fibroblast inh inactive, bCat KO growth inactive and HUVEC prolif 384 inactive.
Screening O=C(Cn1nnc2ccccc2c1=O)N[C@@H](Cc1c[nH]c2ccccc12)C(=O)O returned HCT116 PTEN-null inactive and bCat KO growth inactive.
Screening NNC(=S)NCc1ccc2c(c1)OCO2 returned HCT116 PTEN-null inactive and bCat KO growth inactive.
COc1cccc(C(=O)CSc2nnc(-c3cccs3)o2)c1 was read as H69AR inhibit inactive, HCT116 PTEN-null inactive, Fibroblast inh inactive, bCat KO growth inactive and HUVEC prolif 384 inactive.
For CC(=O)c1cccc(S(=O)(=O)NCC2CCCCC2)c1 the results were HCT116 PTEN-null inactive and bCat KO growth inactive.
For COC(=O)c1sccc1NC(=O)COc1ccccc1Cl the results were HCT116 PTEN-null inactive and bCat KO growth inactive.
`CCOC(=O)Cc1cc(=O)n2[nH]c(C)c(-c3ccc(Cl)cc3)c2n1` gave H69AR inhibit 16.0, HCT116 PTEN-null inactive, Fibroblast inh inactive, bCat KO growth inactive and HUVEC prolif 384 inactive.
CCOC(=O)c1ccccc1NC(=O)c1cccs1 was read as H69AR inhibit inactive, HCT116 PTEN-null inactive, Fibroblast inh inactive, bCat KO growth inactive and HUVEC prolif 384 inactive.
Screening Cc1ccc2[nH]c(=O)c(C(c3nnnn3C3CCCC3)N(Cc3cccnc3)Cc3ccco3)cc2c1 (stereo not drawn) returned H69AR inhibit inactive, HCT116 PTEN-null inactive, Fibroblast inh inactive, bCat KO growth inactive and HUVEC prolif 384 inactive.
CCOC(=O)c1ccc(NC(=O)CCc2nc(-c3ccccc3)no2)cc1 was read as H69AR inhibit inactive, HCT116 PTEN-null inactive, Fibroblast inh inactive, bCat KO growth inactive and HUVEC prolif 384 inactive.
For O=c1[nH]cc([N+](=O)[O-])cc1Br the results were HCT116 PTEN-null inactive and bCat KO growth inactive.
Screening CCOc1ccc(CN2CCN(CC(O)Cn3c4ccccc4c4ccccc43)CC2)cc1 (stereo not drawn) returned HCT116 PTEN-null 1.6 and bCat KO growth 1.5.
For CCOc1ccc(NC(=O)c2ccccc2NC(=O)CN(C)CC(=O)Nc2ccc(C)cc2)cc1 the results were H69AR inhibit 37, HCT116 PTEN-null inactive, Fibroblast inh inactive, bCat KO growth inactive and HUVEC prolif 384 inactive.
CCCOc1ccc(C(=O)NNC(=S)NC(=O)CC)cc1 was read as HCT116 PTEN-null inactive and bCat KO growth 5.5.
`CN(Cc1ccccc1)c1ccc(C(=O)O)cc1[N+](=O)[O-]` gave HCT116 PTEN-null inactive and bCat KO growth inactive.
For COc1ccc(-n2ncc3c(N4CCN(c5cccc(C)c5C)CC4)ncnc32)cc1 the results were H69AR inhibit 7.1, Fibroblast inh 24 and HUVEC prolif 384 18.
Screening O=C(Nc1ccc(Cl)cc1)N1CCCN(Cc2ccccc2F)C1 returned H69AR inhibit inactive, HCT116 PTEN-null inactive, Fibroblast inh inactive, bCat KO growth inactive and HUVEC prolif 384 inactive.
O=C(CCCc1nc2ccccc2s1)NCc1ccccc1F was read as HCT116 PTEN-null inactive and bCat KO growth inactive.
For COc1ccccc1/C=C/C1(C(=O)NC2CCCC2)CC(=O)N1c1ccc(C)cc1 (stereo not drawn) the results were H69AR inhibit 2.1, HCT116 PTEN-null inactive, Fibroblast inh 47.6, bCat KO growth inactive and HUVEC prolif 384 inactive.
For Cc1c(-c2nc(N)nc(Nc3ccc(F)cc3)n2)oc2ccccc12 the results were H69AR inhibit 21.4, HCT116 PTEN-null inactive, Fibroblast inh inactive, bCat KO growth inactive and HUVEC prolif 384 inactive.
For O=[N+]([O-])c1cc(S(=O)(=O)c2ccc(N3CCCCC3)c([N+](=O)[O-])c2)ccc1N1CCCCC1 the results were HCT116 PTEN-null inactive and bCat KO growth inactive.
For CCc1nn(C(C)C(=O)NCCN2CCN(c3cccc(C)c3C)CC2)c(=O)c2cc3occc3n12 (stereo not drawn) the results were HCT116 PTEN-null inactive and bCat KO growth 2.5.
Cc1ccc(C(=O)CSc2nnc(-c3ccc4[nH]c(C)c(C)c4c3)o2)cc1C was read as HCT116 PTEN-null 2.1 and bCat KO growth 4.2.
For O=C(Nc1ccccc1Cl)NC1(C(=O)N2CCCC2)CCCCC1 the results were H69AR inhibit inactive, HCT116 PTEN-null 0.8, Fibroblast inh inactive, bCat KO growth 0.7 and HUVEC prolif 384 inactive.
Screening CSc1nsc(SCC(=O)Nc2nc3ccc(C)cc3s2)n1 returned HCT116 PTEN-null inactive and bCat KO growth inactive.
For CCCCCCc1cc2cc(C(N)=O)c(=N)oc2cc1O the results were H69AR inhibit 2.0, HCT116 PTEN-null inactive, Fibroblast inh inactive, bCat KO growth inactive and HUVEC prolif 384 inactive.
